{"source": "paper PMC9710334", "about": "(BMJ Open Gastroenterology, 2022)", "tested_on": "patients with advanced primary biliary cholangitis", "test": "Phase 1 trial: adverse events graded by CTCAE v4.0, safety and tolerability", "type": "in vivo, human", "method_in_brief": "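Seven advanced PBC patients (stage III or higher) received OP-724 iv at 280 (n=6) or 380 (n=1) mg/m2 over 4 hours, twice weekly for 12 cycles, after a single dose given 7 days before cycle 1. AEs and laboratory results were recorded throughout and graded by CTCAE v4.0. The primary endpoint was SAEs where drug causality could not be excluded.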", "data": [{"compound": "C[C@H]1[C@H]2N(C(=O)CN(C)N2C(=O)NCc2ccccc2)[C@@H](Cc2ccc(OP(=O)(O)O)cc2)C(=O)N1Cc1cccc2cccnc12", "note": "[OP-724]", "values": [{"measurement": "Abdominal discomfort, Grade 1, patients n (%)", "setting": "280 mg/m^2/4 hours (n=6)", "result": "2 (33%)"}, {"measurement": "Abdominal discomfort, Grade 2, patients n (%)", "setting": "280 mg/m^2/4 hours (n=6)", "result": 0}, {"measurement": "Abdominal discomfort, Grades 3–5, patients n (%)", "setting": "280 mg/m^2/4 hours (n=6)", "result": 0}, {"measurement": "Back pain, Grade 1, patients n (%)", "setting": "280 mg/m^2/4 hours (n=6)", "result": 0}, {"measurement": "Back pain, Grade 2, patients n (%)", "setting": "280 mg/m^2/4 hours (n=6)", "result": "1 (17%)"}, {"measurement": "Back pain, Grades 3–5, patients n (%)", "setting": "280 mg/m^2/4 hours (n=6)", "result": 0}, {"measurement": "Constipation, Grade 1, patients n (%)", "setting": "280 mg/m^2/4 hours (n=6)", "result": "1 (17%)"}, {"measurement": "Constipation, Grade 2, patients n (%)", "setting": "280 mg/m^2/4 hours (n=6)", "result": 0}, {"measurement": "Constipation, Grades 3–5, patients n (%)", "setting": "280 mg/m^2/4 hours (n=6)", "result": 0}, {"measurement": "Dermatitis contact, Grade 1, patients n (%)", "setting": "280 mg/m^2/4 hours (n=6)", "result": "1 (17%)"}, {"measurement": "Dermatitis contact, Grade 2, patients n (%)", "setting": "280 mg/m^2/4 hours (n=6)", "result": 0}, {"measurement": "Dermatitis contact, Grades 3–5, patients n (%)", "setting": "280 mg/m^2/4 hours (n=6)", "result": 0}, {"measurement": "Diarrhoea, Grade 1, patients n (%)", "setting": "280 mg/m^2/4 hours (n=6)", "result": "1 (17%)"}, {"measurement": "Diarrhoea, Grade 2, patients n (%)", "setting": "280 mg/m^2/4 hours (n=6)", "result": 0}, {"measurement": "Diarrhoea, Grades 3–5, patients n (%)", "setting": "280 mg/m^2/4 hours (n=6)", "result": 0}, {"measurement": "Dry skin, Grade 1, patients n (%)", "setting": "280 mg/m^2/4 hours (n=6)", "result": 0}, {"measurement": "Dry skin, Grade 2, patients n (%)", "setting": "280 mg/m^2/4 hours (n=6)", "result": "1 (17%)"}, {"measurement": "Dry skin, Grades 3–5, patients n (%)", "setting": "280 mg/m^2/4 hours (n=6)", "result": 0}, {"measurement": "Fever, Grade 1, patients n (%)", "setting": "280 mg/m^2/4 hours (n=6)", "result": "1 (17%)"}, {"measurement": "Fever, Grade 2, patients n (%)", "setting": "280 mg/m^2/4 hours (n=6)", "result": 0}, {"measurement": "Fever, Grades 3–5, patients n (%)", "setting": "280 mg/m^2/4 hours (n=6)", "result": 0}, {"measurement": "Haemorrhage, Grade 1, patients n (%)", "setting": "280 mg/m^2/4 hours (n=6)", "result": 0}, {"measurement": "Haemorrhage, Grade 2, patients n (%)", "setting": "280 mg/m^2/4 hours (n=6)", "result": "1 (17%)"}, {"measurement": "Haemorrhage, Grades 3–5, patients n (%)", "setting": "280 mg/m^2/4 hours (n=6)", "result": 0}, {"measurement": "Hepatic function abnormal, Grade 1, patients n (%)", "setting": "280 mg/m^2/4 hours (n=6)", "result": "1 (17%)"}, {"measurement": "Hepatic function abnormal, Grade 2, patients n (%)", "setting": "280 mg/m^2/4 hours (n=6)", "result": "1 (17%)"}, {"measurement": "Hepatic function abnormal, Grades 3–5, patients n (%)", "setting": "280 mg/m^2/4 hours (n=6)", "result": 0}, {"measurement": "Infusion site extravasation, Grade 1, patients n (%)", "setting": "280 mg/m^2/4 hours (n=6)", "result": 0}, {"measurement": "Infusion site extravasation, Grade 2, patients n (%)", "setting": "280 mg/m^2/4 hours (n=6)", "result": "1 (17%)"}, {"measurement": "Infusion site extravasation, Grades 3–5, patients n (%)", "setting": "280 mg/m^2/4 hours (n=6)", "result": 0}, {"measurement": "Nasopharyngitis, Grade 1, patients n (%)", "setting": "280 mg/m^2/4 hours (n=6)", "result": 0}, {"measurement": "Nasopharyngitis, Grade 2, patients n (%)", "setting": "280 mg/m^2/4 hours (n=6)", "result": 0}, {"measurement": "Nasopharyngitis, Grades 3–5, patients n (%)", "setting": "280 mg/m^2/4 hours (n=6)", "result": 0}, {"measurement": "Nausea, Grade 1, patients n (%)", "setting": "280 mg/m^2/4 hours (n=6)", "result": "1 (17%)"}, {"measurement": "Nausea, Grade 2, patients n (%)", "setting": "280 mg/m^2/4 hours (n=6)", "result": 0}, {"measurement": "Nausea, Grades 3–5, patients n (%)", "setting": "280 mg/m^2/4 hours (n=6)", "result": 0}, {"measurement": "Open angle glaucoma, Grade 1, patients n (%)", "setting": "280 mg/m^2/4 hours (n=6)", "result": 0}, {"measurement": "Open angle glaucoma, Grade 2, patients n (%)", "setting": "280 mg/m^2/4 hours (n=6)", "result": "1 (17%)"}, {"measurement": "Open angle glaucoma, Grades 3–5, patients n (%)", "setting": "280 mg/m^2/4 hours (n=6)", "result": 0}, {"measurement": "Renal impairment, Grade 1, patients n (%)", "setting": "280 mg/m^2/4 hours (n=6)", "result": "1 (17%)"}, {"measurement": "Renal impairment, Grade 2, patients n (%)", "setting": "280 mg/m^2/4 hours (n=6)", "result": 0}, {"measurement": "Renal impairment, Grades 3–5, patients n (%)", "setting": "280 mg/m^2/4 hours (n=6)", "result": 0}, {"measurement": "Tooth fracture, Grade 1, patients n (%)", "setting": "280 mg/m^2/4 hours (n=6)", "result": "1 (17%)"}, {"measurement": "Tooth fracture, Grade 2, patients n (%)", "setting": "280 mg/m^2/4 hours (n=6)", "result": 0}, {"measurement": "Tooth fracture, Grades 3–5, patients n (%)", "setting": "280 mg/m^2/4 hours (n=6)", "result": 0}, {"measurement": "Vomiting, Grade 1, patients n (%)", "setting": "280 mg/m^2/4 hours (n=6)", "result": "1 (17%)"}, {"measurement": "Vomiting, Grade 2, patients n (%)", "setting": "280 mg/m^2/4 hours (n=6)", "result": 0}, {"measurement": "Vomiting, Grades 3–5, patients n (%)", "setting": "280 mg/m^2/4 hours (n=6)", "result": 0}, {"measurement": "Abdominal discomfort, Grade 1, patients n (%)", "setting": "380 mg/m^2/4 hours (n=1)", "result": 0}, {"measurement": "Abdominal discomfort, Grade 2, patients n (%)", "setting": "380 mg/m^2/4 hours (n=1)", "result": 0}, {"measurement": "Abdominal discomfort, Grades 3–5, patients n (%)", "setting": "380 mg/m^2/4 hours (n=1)", "result": 0}, {"measurement": "Back pain, Grade 1, patients n (%)", "setting": "380 mg/m^2/4 hours (n=1)", "result": 0}, {"measurement": "Back pain, Grade 2, patients n (%)", "setting": "380 mg/m^2/4 hours (n=1)", "result": 0}, {"measurement": "Back pain, Grades 3–5, patients n (%)", "setting": "380 mg/m^2/4 hours (n=1)", "result": 0}, {"measurement": "Constipation, Grade 1, patients n (%)", "setting": "380 mg/m^2/4 hours (n=1)", "result": 0}, {"measurement": "Constipation, Grade 2, patients n (%)", "setting": "380 mg/m^2/4 hours (n=1)", "result": 0}, {"measurement": "Constipation, Grades 3–5, patients n (%)", "setting": "380 mg/m^2/4 hours (n=1)", "result": 0}, {"measurement": "Dermatitis contact, Grade 1, patients n (%)", "setting": "380 mg/m^2/4 hours (n=1)", "result": 0}, {"measurement": "Dermatitis contact, Grade 2, patients n (%)", "setting": "380 mg/m^2/4 hours (n=1)", "result": 0}, {"measurement": "Dermatitis contact, Grades 3–5, patients n (%)", "setting": "380 mg/m^2/4 hours (n=1)", "result": 0}, {"measurement": "Diarrhoea, Grade 1, patients n (%)", "setting": "380 mg/m^2/4 hours (n=1)", "result": 0}, {"measurement": "Diarrhoea, Grade 2, patients n (%)", "setting": "380 mg/m^2/4 hours (n=1)", "result": 0}, {"measurement": "Diarrhoea, Grades 3–5, patients n (%)", "setting": "380 mg/m^2/4 hours (n=1)", "result": 0}, {"measurement": "Dry skin, Grade 1, patients n (%)", "setting": "380 mg/m^2/4 hours (n=1)", "result": 0}, {"measurement": "Dry skin, Grade 2, patients n (%)", "setting": "380 mg/m^2/4 hours (n=1)", "result": 0}, {"measurement": "Dry skin, Grades 3–5, patients n (%)", "setting": "380 mg/m^2/4 hours (n=1)", "result": 0}, {"measurement": "Fever, Grade 2, patients n (%)", "setting": "380 mg/m^2/4 hours (n=1)", "result": 0}, {"measurement": "Fever, Grades 3–5, patients n (%)", "setting": "380 mg/m^2/4 hours (n=1)", "result": 0}, {"measurement": "Haemorrhage, Grade 1, patients n (%)", "setting": "380 mg/m^2/4 hours (n=1)", "result": 0}, {"measurement": "Haemorrhage, Grade 2, patients n (%)", "setting": "380 mg/m^2/4 hours (n=1)", "result": 0}, {"measurement": "Haemorrhage, Grades 3–5, patients n (%)", "setting": "380 mg/m^2/4 hours (n=1)", "result": 0}, {"measurement": "Hepatic function abnormal, Grade 1, patients n (%)", "setting": "380 mg/m^2/4 hours (n=1)", "result": 0}, {"measurement": "Hepatic function abnormal, Grades 3–5, patients n (%)", "setting": "380 mg/m^2/4 hours (n=1)", "result": 0}, {"measurement": "Infusion site extravasation, Grade 1, patients n (%)", "setting": "380 mg/m^2/4 hours (n=1)", "result": 0}, {"measurement": "Infusion site extravasation, Grade 2, patients n (%)", "setting": "380 mg/m^2/4 hours (n=1)", "result": 0}]}]}
